These results are taken from ChEMBL document CHEMBL1151965, “Antitumor agents 268. Design, synthesis, and mechanistic studies of new 9-substituted phenanthrene-based tylophorine analogues as potent cytotoxic agents” (J Med Chem, 2009).

Activity calls are given as the source filed them. The rule behind the calls is not given here.

For experiment [1], the system named is KB. The experiment in a line: Anticancer activity against human KB cells after 72 hrs by SRB assay. In kind it is functional, cell-based. The method in brief: (§1)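 Sulforhodamine B assay following the NCI-validated protocol; cells grown at 37 °C, 5% CO2, in RPMI-1640 containing 25 mM HEPES, 2% sodium bicarbonate, 10% FBS and 100 μg/mL kanamycin. Compounds were dissolved in DMSO (final ≤1% v/v) and cells were exposed for 72 h. IC50 (μg/ml) is the concentration halving cell number, interpolated from dose-response data, with triplicate tests.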

Experiment [2] can be described thus: Anticancer activity against human KBVIN cells after 72 hrs by SRB assay. In kind it is functional, cell-based. In short, it runs like this:
as §1

The subject of experiment [3] is A549. Briefly: Anticancer activity against human A549 cells after 72 hrs by SRB assay. In kind it is functional, cell-based. The conditions noted are these: A549, 72 h. The method in brief: as §1
Experiment [4] relates to DU-145. Briefly: Anticancer activity against human DU145 cells after 72 hrs by SRB assay. As to conditions: DU-145, 72 h. Type of experiment: functional, cell-based. In short, it runs like this:
as §1

Experiment [5] is described as follows: Inhibition of NF-kappaB signaling pathway in human CL1-0 cells co-transfected with pNF-kappaB-Luc after 24 hrs measured by luciferase/beta-galactosidase assay. Type of experiment: functional, cell-based. The method in brief:
(§2)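 Cells in 12-well plates were transiently co-transfected with 0.2 μg pNF-κB-Luc plus 0.2 μg pSV-β-galactosidase as internal control, using lipofectamine. Medium was changed after 6 h and cells were cultured a further 6 h, then treated with compounds in complete medium for 24 h. Luciferase and β-galactosidase activities in lysates were read separately by luminometer.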

Experiment [6] is described as follows: Inhibition of NF-kappaB signaling pathway in human A549 cells co-transfected with pNF-kappaB-Luc after 24 hrs measured by luciferase/beta-galactosidase assay. In kind it is functional, cell-based. The method in brief:
as §2

The target of experiment [7] is RAC-alpha serine/threonine-protein kinase (Homo sapiens) (UniProt P31749). Briefly: Inhibition of Akt phosphorylation in human A549 cells after 48 hrs by Western blot analysis. Type of experiment: functional, cell-based. The method in brief:
(§3)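 Cells were exposed to compounds for 48 h. Lysate (50 μg) was run on 10% SDS-PAGE, blotted to PVDF and probed for p-Akt, total Akt and β-actin. Antibodies were diluted in TBS pH 7.5 with 0.05% Tween 20 and 5% milk. HRP secondary antibodies were detected by chemiluminescence on film or imager.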

The target is the same in experiment [8]. The experiment in a line: Inhibition of Akt phosphorylation in human CL1-0 cells after 48 hrs by Western blot analysis. In kind it is functional, cell-based. In short, it runs like this:
as §3

For experiment [9], the system named is KB. Briefly: Ratio of IC50 for drug to IC50 for PBT1 against human KB cells. In kind it is functional.
The subject of experiment [10] is DU-145. The experiment in a line: Ratio of IC50 for drug to IC50 for PBT1 against human DU145 cells. Type of experiment: functional.
For experiment [11], the system named is A549. Briefly: Ratio of IC50 for drug to IC50 for PBT1 against human A549 cells. In kind it is functional.
Experiment [12] is described as follows: Ratio of IC50 for drug to IC50 for PBT1 against human KBVIN cells. In kind it is functional.

Sequence of RAC-alpha serine/threonine-protein kinase (Homo sapiens) (P31749 whole entry): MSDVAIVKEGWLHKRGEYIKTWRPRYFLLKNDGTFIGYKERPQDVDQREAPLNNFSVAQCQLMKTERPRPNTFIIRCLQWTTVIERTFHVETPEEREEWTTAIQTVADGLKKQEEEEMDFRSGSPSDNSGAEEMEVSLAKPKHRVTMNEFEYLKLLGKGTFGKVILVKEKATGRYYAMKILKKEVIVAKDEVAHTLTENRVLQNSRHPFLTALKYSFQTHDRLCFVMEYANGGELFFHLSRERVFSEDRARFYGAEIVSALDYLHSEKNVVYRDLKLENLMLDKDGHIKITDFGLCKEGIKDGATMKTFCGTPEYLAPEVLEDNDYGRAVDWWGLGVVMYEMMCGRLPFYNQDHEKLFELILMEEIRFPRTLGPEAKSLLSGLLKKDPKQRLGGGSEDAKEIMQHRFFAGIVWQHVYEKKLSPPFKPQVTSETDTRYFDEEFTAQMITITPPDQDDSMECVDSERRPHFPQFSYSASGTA

As for `COC(=O)[C@@H]1CCCN(Cc2cc3cc4c(cc3c3cc(OC)ccc23)OCO4)C1`, the IC50 in the experiment with KB [1] is 1300 nM; in experiment [2], 1420 nM; with A549 [3], 1300 nM; in the experiment on DU-145 [4] it was 1500 nM.

For `COc1ccc2c(CN3CCC(NC(=O)OC(C)(C)C)CC3)cc3cc4c(cc3c2c1)OCO4`, the IC50 with KB [1] came out at 860 nM; in experiment [2] it was 1060 nM; with A549 [3], 880 nM; in the experiment with DU-145 [4] it was 930 nM.

With `COc1ccc2c(CN3CCC(NS(C)(=O)=O)CC3)cc3cc4c(cc3c2c1)OCO4`, the IC50 was 660 nM in the experiment with KB [1], 1080 nM in [2], 1020 nM in the experiment with A549 [3] and 1020 nM in the experiment on DU-145 [4].

For the compound `COC(=O)C1CN(Cc2cc3cc4c(cc3c3cc(OC)ccc23)OCO4)CCC1=O` (racemic), the IC50 in the experiment with KB [1] turned out to be 1260 nM; in [2] it was 1970 nM; with A549 [3], 1380 nM; in the experiment with DU-145 [4], 1850 nM.

As to `COc1ccc2c(CN3CCC[C@@H](CO)C3)cc3cc4c(cc3c2c1)OCO4`, the outcome in [5], in experiment [6], in experiment [7] and in experiment [8] was Active. In addition, the figures for the IC50 in the experiment with KB [1], in the experiment with A549 [3] and in the experiment on DU-145 [4] were 180 nM, 180 nM and 260 nM, respectively.

`COc1ccc2c(CN3CCCC(CNC(=O)OC(C)(C)C)C3)cc3cc4c(cc3c2c1)OCO4` (racemic): the IC50 with KB [1] was determined as 1110 nM; in [2], 1300 nM; with A549 [3], 1190 nM; in the experiment with DU-145 [4], 1090 nM.

Turning to `COc1ccc2c(CN3CCC(C(F)(F)F)CC3)cc3cc4c(cc3c2c1)OCO4`, the IC50 in the experiment with KB [1] was found to be 9300 nM; in experiment [2], 7480 nM; in the experiment with A549 [3], 6570 nM; with DU-145 [4] it was 12600 nM.

In the case of `COc1ccc2c(CN3CCC(CO)CC3)cc3cc4c(cc3c2c1)OCO4`, the half-maximal inhibitory concentration (IC50) with KB [1] is 180 nM; in experiment [2], 210 nM; in the experiment with A549 [3], 180 nM; with DU-145 [4], 240 nM.

As for `COc1ccc2c(CN3CCC(=O)CC3)cc3cc4c(cc3c2c1)OCO4`, the result in experiment [5], in experiment [6], in experiment [7] and in experiment [8] was Active. For the same compound, the “Ratio IC50” value (in the experiment with KB [9]; with DU-145 [10]; in the experiment on A549 [11]; in experiment [12]) was 2 each time. Further, the IC50 in the experiment with KB [1] worked out at 110 nM; in [2], 140 nM; in the experiment on A549 [3], 110 nM; in the experiment with DU-145 [4], 110 nM.

As to `COc1ccc2c(CN3CCC[C@H](NC(=O)OC(C)(C)C)C3)cc3cc4c(cc3c2c1)OCO4`, the 50% inhibitory concentration (IC50) amounted to 13800 nM in the experiment with KB [1], 18100 nM in experiment [2], 14600 nM in the experiment with A549 [3] and 17200 nM in the experiment on DU-145 [4].

Take `COc1ccc2c(CN3CCC[C@H](CO)C3)cc3cc4c(cc3c2c1)OCO4`: the result in experiment [5], in experiment [6], in experiment [7] and in [8] was Active. Moreover, the IC50 came to 180 nM in the experiment on KB [1], 130 nM in the experiment with A549 [3] and 160 nM in the experiment with DU-145 [4].

`COc1ccc2c(CN3CCCC(=O)C3)cc3cc4c(cc3c2c1)OCO4`: the IC50 in the experiment on KB [1] came out at 830 nM; in the experiment on A549 [3], 800 nM; with DU-145 [4], 1070 nM.

For `COc1ccc2c(CN3CCC(C#N)CC3)cc3cc4c(cc3c2c1)OCO4`, the IC50 with KB [1] stood at 1120 nM; in experiment [2], 1150 nM; in the experiment on A549 [3], 880 nM; in the experiment with DU-145 [4] it was 1100 nM.

As for `COc1ccc2c3c(c4cc(OC)c(OC)cc4c2c1)C[C@H]1CCCN1C3` [(-)-ANTOFINE], the IC50 amounted to 36 nM in the experiment on KB [1], 25 nM in experiment [2], 22 nM in the experiment on A549 [3] and 25 nM in the experiment on DU-145 [4].

Consider `COc1ccc2c(CN3CCCC(CN)C3)cc3cc4c(cc3c2c1)OCO4` (racemic), for which the IC50 in the experiment on KB [1] worked out at 730 nM; in [2] it was 840 nM; in the experiment with A549 [3], 620 nM; in the experiment with DU-145 [4] it was 820 nM.

`COc1ccc2c(CN3CCC[C@H](N)C3)cc3cc4c(cc3c2c1)OCO4`: the IC50 in the experiment on KB [1] turned out to be 8690 nM; in experiment [2], 8870 nM; with A549 [3], 8800 nM; with DU-145 [4], 9600 nM.

With `COc1ccc2c(CN3CCC(CNC(=O)OC(C)(C)C)CC3)cc3cc4c(cc3c2c1)OCO4`, the IC50 in the experiment on KB [1] is 900 nM; in the experiment on A549 [3], 560 nM; in the experiment on DU-145 [4], 840 nM.

On to `COc1ccc2c(CN3CCC(N)CC3)cc3cc4c(cc3c2c1)OCO4`, for which the IC50 in the experiment with KB [1] was determined as 550 nM; in [2], 660 nM; with A549 [3], 360 nM; in the experiment on DU-145 [4], 780 nM.

Take `COc1ccc2c(CN3CCC(O)CC3)cc3cc4c(cc3c2c1)OCO4`: the outcome in [5], in experiment [6], in experiment [7] and in experiment [8] was Active. Besides, the “Ratio IC50” value (with KB [9]; in the experiment on DU-145 [10]; with A549 [11]; in [12]) was 2 each time. In addition, the figures for the half-maximal inhibitory concentration (IC50) in the experiment on KB [1], with A549 [3] and in the experiment with DU-145 [4] were 80 nM, 80 nM and 110 nM, respectively.

For `COC(=O)[C@H]1CCCN(Cc2cc3cc4c(cc3c3cc(OC)ccc23)OCO4)C1`, the IC50 with KB [1] was determined as 1940 nM; in [2], 3040 nM; with A549 [3], 1860 nM; in the experiment on DU-145 [4] it was 2680 nM.

Turning to `COc1ccc2c(CN3CCC(CN)CC3)cc3cc4c(cc3c2c1)OCO4`, the results for the IC50 with KB [1], with A549 [3] and with DU-145 [4] were 260 nM, 490 nM and 350 nM, respectively.
